ASAP1 GAP inh – inhibitors of human ASAP1 ArfGAP activity. Q9ULH1. AID 624377. inhibition, % at 16.5 µM. 360,000 tested, 0.19% active. ASAP1-stimulated ARF1 GTP hydrolysis, GDP FP detection; in the data active = inhibition above about 25%;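 also: 0% = vehicle with enzyme and substrate and 100% = no enzyme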
ARFGAP1 inh – rat ARFGAP1 inhibition; 360,000 tested, 0.26% active; Arfgap1-stimulated ARF1 GTP hydrolysis, GDP FP detection; inhibition, % at 16.5 µM; AID 651572;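 active = inhibition above a per-plate limit, mean inhibition of low control wells plus 3 SD, cut at about 25% in these data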;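 also: 0% = DMSO wells with enzyme and 100% = wells lacking Arfgap1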
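Material – truncated rat Arfgap1 GAP domain · Buffer or medium – HEPES-based buffer, pH 7.5 · Reagent – human ARF1(Δ1-17)-GTP substrate · Dosing – 16.5 µM single point, 1.26% DMSO · Schedule – GTP hydrolysis reaction 2 h at 25 °C · Technique – GDP detection by fluorescence polarization · Benchmarks – No-Arfgap1 wells (100%) versus DMSO full-reaction wells (0%) · Repeats – single replicate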
Neddyl block – blocks human cullin neddylation. P61081+Q13564. TR-FRET cullin neddylation, biochemical. inhibition, % at 25 µM. 360,000 tested, 0.58% active. AID 651699; in the data active = inhibition above about 36%
Target sequence (P61081 whole entry, looked up): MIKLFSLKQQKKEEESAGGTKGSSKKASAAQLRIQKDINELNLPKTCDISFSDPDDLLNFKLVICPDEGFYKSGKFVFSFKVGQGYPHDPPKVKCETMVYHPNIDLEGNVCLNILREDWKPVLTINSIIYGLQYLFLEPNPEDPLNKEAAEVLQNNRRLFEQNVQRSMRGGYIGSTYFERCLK
Target sequence (Q13564 whole entry, looked up): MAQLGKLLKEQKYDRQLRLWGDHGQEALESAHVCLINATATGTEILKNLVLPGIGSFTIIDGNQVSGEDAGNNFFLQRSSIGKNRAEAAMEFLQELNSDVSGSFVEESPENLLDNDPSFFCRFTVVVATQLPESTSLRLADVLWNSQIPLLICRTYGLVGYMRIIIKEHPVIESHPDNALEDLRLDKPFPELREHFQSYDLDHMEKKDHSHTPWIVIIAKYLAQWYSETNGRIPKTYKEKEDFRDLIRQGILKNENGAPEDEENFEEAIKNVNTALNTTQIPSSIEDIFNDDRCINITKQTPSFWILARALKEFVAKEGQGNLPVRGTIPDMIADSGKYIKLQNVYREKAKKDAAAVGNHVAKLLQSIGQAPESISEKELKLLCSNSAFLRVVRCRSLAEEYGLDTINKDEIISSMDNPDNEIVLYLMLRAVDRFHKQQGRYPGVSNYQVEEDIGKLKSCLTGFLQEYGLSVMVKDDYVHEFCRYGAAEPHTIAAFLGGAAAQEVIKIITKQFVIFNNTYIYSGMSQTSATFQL
Cardio protect – modulators protecting cardiomyocytes from myocardial damage | AID 588492 | H9c2 cardiomyocytes, H2O2 injury protection, ATPLite, 2 h | protection from H2O2 cell death, % at 20 µM | 360,000 tested, 0.63% active;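 active = compounds giving at least 50% protection of heart cells from peroxide-induced death in the single-dose screen, raw or plate-pattern-corrected value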;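 also: 0% = DMSO wells with peroxide and 100% = DMSO wells without peroxide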
* marks the source's active call; other numbers are inactive results; . = not tested or not shown. An excerpt weighted towards active compounds, which were near 1.6% of everything screened.

SMILES	ASAP1 GAP inh	ARFGAP1 inh	Neddyl block	Cardio protect
O=C(Nc1ccc(Cl)cc1)N1CCN(c2ccc3nnc(-c4ccc(F)cc4)n3n2)CC1	7	0	-54	53*
COc1ccc(N(C(=O)c2snc(C(N)=O)c2N)C(C(=O)NC2CCCC2)c2ccc3ncccc3c2)cc1 (stereo not drawn)	3	6	31	15
Cc1c(O)ccc(/C(Cc2ccc3ccccc3n2)=N\N)c1O	5	12	32	63*
C=CCN1C(=O)c2n[nH]c(C)c2C1c1ccc(C)cc1 (stereo not drawn)	5	-6	.	.
Cc1ccc(Cc2c(-c3ccc(C#N)cc3)nc3c4ccccc4ccn23)cc1	-1	13	16	8
O=C(N/N=C/c1cc(Br)cc(Br)c1O)c1cccc(N2CCCC2=O)c1	3	-5	21	52*
CCCCn1c(NC(=O)c2ccccc2)nc2ccccc21	7	-5	36	81*
C/C(=N\NC(=O)c1nnn(-c2nonc2N)c1CN1CCCCC1)c1ccccc1O	-13	-5	41*	63*
CC(/C=C(\NC(=O)c1ccccc1)C(=O)N=Nc1c(O)[nH]c2ccc(C)cc12)=C\c1ccccc1	8	4	-2	62*
C[C@H](CO)N1C[C@H](C)[C@H](CN(C)C(=O)Nc2ccc(C(F)(F)F)cc2)OCc2cnnn2CCCC1=O	3	2	-6	-1
COc1ccc(CCn2c(Br)nc3c2c(=O)[nH]c(=O)n3C)cc1	-1	4	-1	64*
CSc1ccc(CN2CCC2(C)C(=O)NCc2cccs2)cc1 (stereo not drawn)	1	7	-4	-9
CCOn1c(=O)c[n+]([O-])c2ccccc21	3	-4	49*	3
C=CCCC1CN(Cc2ccc(OC)cc2)S(=O)(=O)c2c(Oc3ccc(C(C)C)cc3)cccc2O1 (stereo not drawn)	2	-16	.	.
O=C(NC(=S)NNC(=O)[C@H]1C[C@@H]1c1ccccc1)c1cccc(F)c1	-8	-1	10	7
COc1ccc(/C=C/C(=O)Nc2cc(C(F)(F)F)ccc2Cl)cc1OC	10	3	31	10
COc1ccc(/C=N/n2c(N)c(S(=O)(=O)c3cccs3)c3nc4ccccc4nc32)cc1OC	7	-7	.	42
CC1(C(=O)NCc2ccccc2)CSCC(=O)N1CCOc1ccccc1 (stereo not drawn)	-16	-7	0	.
COc1ccc(-c2oc3ncnc(NCCN4CCOCC4)c3c2-c2ccc(OC)cc2)cc1	.	.	.	75*
Oc1ccc(Cl)cc1C=Nc1ccc2c3c(cccc13)CC2	7	-1	.	91*
OC(c1ccccc1)(c1ccccc1)C1CCN(CCCOc2ccccn2)CC1	-15	0	.	.
O=C(Nc1cccc(-c2nc3cccnc3s2)c1)c1ccco1	7	-6	-23	70*
COc1cccc(C(C(=O)NCc2ccccc2)N2CCN(c3cccc(C)c3C)CC2)c1OC (stereo not drawn)	8	-6	2	.
CC(CNC(=O)[C@@H](Cc1ccccc1)NC(=O)[C@H]1O[C@@H](n2ccc(=O)[nH]c2=O)[C@H](O)[C@@H]1O)c1ccccc1 (stereo partly drawn)	-14	2	.	.
C=CC[C@]12C[C@@]3(O[C@H](c4ccccn4)N=C3C[C@H](c3ccc(OC)cc3)[C@H]1C)N(C1CCN(Cc3ccccc3)CC1)C2=O	6	11	.	.
SMILES	ASAP1 GAP inh	ARFGAP1 inh	Neddyl block	Cardio protect
CC(=O)Oc1ccc(Cn2c(C)c(C(=O)NCCC#N)sc2=O)cc1	2	0	-1	6
COC(=O)C[C@@H]1CC[C@H](NC(=O)c2ccc3c(c2)OCO3)[C@@H](CO)O1	1	11	-1	.
Cc1ccccc1C(=O)N[C@@H](Cc1cccnc1)C(=O)N1CCC[C@H]1C(=O)NC1CCCC1	-2	14	.	.
O=C(/C=C/c1ccc(Cl)c([N+](=O)[O-])c1)Nc1cccc(NC(=O)c2ccco2)c1	14	22	-24	88*
CCN(CC(=O)Nc1c(F)cccc1F)C(=O)Cn1[nH]c(=O)c2ccccc2c1=O	-18	0	4	84*
O=c1c2ccccc2nc(COc2ccccc2)n1/N=C/c1ccc(O)c(O)c1	8	-7	-8	56*
O=C1CS/C(=N/N=C/c2ccccc2)N1c1ccc(O)cc1	11	3	-4	0
Cc1nc(C(=O)NCCO)cc2c1[nH]c1ccccc12	-6	-11	39	1
O=C(Oc1ccc(N(Cc2cccs2)C2=NS(=O)(=O)c3ccccc32)cc1)c1ccccc1Cl	0	6	-45	75*
CC(/C=N/NC(=O)c1nnn(-c2nonc2N)c1CN1CCCCC1)=C\c1ccccc1	-11	-4	0	3
CCC1CN(S(=O)(=O)c2ccc3c(c2)NC(=O)CC(=O)N3)c2cc(Cl)ccc2O1 (stereo not drawn)	-3	-10	-8	66*
Cc1nc(SCC(=O)N2CCN(c3ccccc3)CC2)c2oc3ccccc3c2n1	1	11	0	74*
NC(=S)NN=Cc1nccc2c(C(F)(F)F)cccc12	-11	-8	8	31
Nc1ncnc2oc(-c3ccco3)c(-c3ccco3)c12	7	-12	43*	21
Oc1cccc(C=NCc2ccccc2)c1O	13	-3	-19	30
COc1ccc(-c2cc(C(F)(F)F)n3nc(C(=O)N4CCCC4)cc3n2)cc1	-2	7	.	-10
COc1cc(C(=O)N/N=C/c2ccc(OC(=O)c3ccccc3Cl)c(OC)c2)ccc1O	.	.	-5	66*
CCN(CC(=O)Nc1c(F)cccc1F)C(=O)Cc1c[nH]c2ccccc12	1	-8	7	-1
COc1ccccc1-c1cc2nc(-c3ccccc3)cc(N3CCN(C(=O)c4ccco4)CC3)n2n1	4	-6	-117	55*
Nc1c(C(=O)Nc2ccc(Cl)cc2)oc2ccccc12	-9	-3	44*	-3
CCOc1cc(S(=O)(=O)NCc2ccco2)c(OCC)cc1-n1cnnn1	-1	5	43*	7
CN(C(=O)COC(=O)c1cc([N+](=O)[O-])ccc1N1CCOCC1)C1CCCCC1	1	4	-17	0
CCOc1ccc(CC(=O)Nc2c(C(N)=O)oc3ccc(Br)cc23)cc1OCC	-3	-14	0	78*
COC(=O)c1cc2c(c3c4cc(F)ccc4n(S(=O)(=O)c4ccc(C)cc4)c13)C(=O)N(Cc1ccccc1OC)C2	9	16	.	.
CCOc1ccc(-n2c(C)c(C(C)=O)c3cc(OC(C)=O)ccc32)cc1	1	1	6	50*
O=C(N/N=C/c1cc(Cl)cc([N+](=O)[O-])c1O)c1ccccc1NS(=O)(=O)c1cccs1	-6	2	-43	50*
O=c1[nH]nc(CNc2ccc(Cl)cc2Cl)c2ccccc12	-2	11	-44	30
C[C@@H]1Cn2cnc(C(=O)N3CCN(C(=O)OC(C)(C)C)CC3)c2C(=O)N1	-16	-8	.	.
NC(Cc1ccc(C(F)(F)F)cc1)c1csc(Nc2ccc(C(=O)c3ccccc3)cc2)n1 (stereo not drawn)	13	23	.	-29
COc1ccc(-c2cn[nH]c2-c2ccc(OCc3ccccc3)cc2O)cc1	11	13	8	-9
